Here are results for 13 molecules from ChEMBL document CHEMBL1275348, “Design, synthesis, and evaluation of duocarmycin O-amino phenol prodrugs subject to tunable reductive activation” (J Med Chem, 2010).

Active and inactive are the calls of the source. No cut-off for these calls is given here.

Broadly, the IC50 is the concentration that inhibits the measured activity by half. The low end stands for greater potency, the high end for weaker potency. In general, T/C refers to the ratio of treated to control. As a reminder, the half-life is how long it takes for the measured level to halve.

Data set [1] relates to L1210. Kind of data set: Cytotoxicity against mouse L1210 cells. The format is functional, cell-based.
In data set [2] the test system is L1210. Kind of data set: Antitumor activity against mouse L1210 cells xenografted in DBA/2J mouse assessed as mean survival period at 500 mg/kg, ip administered 3 times on day 1, 5 and 9 postimplantation. It is filed as functional. Particulars: route intraperitoneal. In outline:
(§1)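 Syngeneic L1210 leukemia cells (1 × 10^6) were injected i.p. into DBA/2J mice on day 0. Ten mice were randomly assigned per treatment or vehicle group. Compounds were formulated in 30% DMSO plus 0.7% glucose solution and injected i.p. on days 1, 5 and 9. Animals were monitored daily and weighed three times weekly, with the study running 120 days.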

The test system of data set [3] is L1210. As to the kind of experiment: Antitumor activity against mouse L1210 cells xenografted in DBA/2J mouse at 500 mg/kg, ip administered 3 times on day 1, 5 and 9 postimplantation relative to control. The format is functional. Particulars: route intraperitoneal. In outline: as §1
Data set [4] has as its system L1210. As to the kind of experiment: Antitumor activity against mouse L1210 cells xenografted in DBA/2J mouse assessed as mean survival period at 50 mg/kg, ip administered 3 times on day 1, 5 and 9 postimplantation. Particulars: route intraperitoneal. It is filed as functional. In a few lines: as §1
Data set [5] relates to L1210. Kind of data set: Antitumor activity against mouse L1210 cells xenografted in DBA/2J mouse assessed as mean survival period at 250 mg/kg, ip administered 3 times on day 1, 5 and 9 postimplantation. The format is functional. The following applies: route intraperitoneal. In outline: as §1
Data set [6] has as its system L1210. Kind of data set: Antitumor activity against mouse L1210 cells xenografted in DBA/2J mouse at 250 mg/kg, ip administered 3 times on day 1, 5 and 9 postimplantation relative to control. The format is functional. Particulars: route intraperitoneal. In a few lines:
as §1

For data set [7], the system named is L1210. As to the kind of experiment: Antitumor activity against mouse L1210 cells xenografted in DBA/2J mouse at 100 ug/kg, ip administered 3 times on day 1, 5 and 9 postimplantation relative to control. The following applies: route intraperitoneal.
In data set [8] the test system is L1210. Kind of data set: Antitumor activity against mouse L1210 cells xenografted in DBA/2J mouse assessed as survival at 50 mg/kg, ip administered 3 times on day 1, 5 and 9 postimplantation. The format is functional, organism-based. In a few lines: as §1
For data set [9], the system named is L1210. Kind of data set: Antitumor activity against mouse L1210 cells xenografted in DBA/2J mouse at 50 mg/kg, ip administered 3 times on day 1, 5 and 9 postimplantation relative to control. The format is functional. The following applies: route intraperitoneal. In outline:
as §1

For data set [10], the system named is L1210. Kind of data set: Antitumor activity against mouse L1210 cells xenografted in DBA/2J mouse assessed as mean survival period at 100 mg/kg, ip administered 3 times on day 1, 5 and 9 postimplantation. The following applies: route intraperitoneal. It is filed as functional. In outline:
as §1

Data set [11] concerns L1210. As to the kind of experiment: Antitumor activity against mouse L1210 cells xenografted in DBA/2J mouse assessed as survival at 100 mg/kg, ip administered 3 times on day 1, 5 and 9 postimplantation. The format is functional, organism-based. In outline: as §1
A short description of data set [12]: Chemical stability of the compound in phosphate buffer of pH 7 assessed as half life. It is filed as physicochemical. In outline:
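The compound was held in pH 7.0 phosphate buffer for up to 72 h. Cleavage was followed as release of CBI-indole2, and the half-life was estimated from this.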

The test system of data set [13] is L1210. Kind of data set: Antitumor activity against mouse L1210 cells xenografted in DBA/2J mouse at 10 mg/kg, ip administered 3 times on day 1, 5 and 9 postimplantation relative to control. The format is functional. Particulars: route intraperitoneal. In outline: (§2)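 DBA/2J mice received syngeneic L1210 cells (1 × 10^6) i.p. on day 0. Groups of ten mice were randomised to drug or vehicle. Dosing was i.p. on days 1, 5 and 9 in 30% DMSO plus 0.7% glucose solution. Animals were checked daily and weighed three times per week. The study ran 120 days, with survival compared against untreated controls.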

The subject of data set [14] is L1210. Kind of data set: Antitumor activity against mouse L1210 cells xenografted in DBA/2J mouse at 60 ug/kg, ip administered 3 times on day 1, 5 and 9 postimplantation relative to control. The following applies: route intraperitoneal.
For data set [15], the system named is L1210. Kind of data set: Antitumor activity against mouse L1210 cells xenografted in DBA/2J mouse assessed as mean survival period at 60 mg/kg, ip administered 3 times on day 1, 5 and 9 postimplantation. The format is functional. Particulars: route intraperitoneal. In a few lines:
as §1

Data set [16] has as its system L1210. Kind of data set: Antitumor activity against mouse L1210 cells xenografted in DBA/2J mouse assessed as mean survival period at 10 mg/kg, ip administered 3 times on day 1, 5 and 9 postimplantation. It is filed as functional. The following applies: route intraperitoneal. In outline:
as §1

Data set [17] deals with L1210. As to the kind of experiment: Antitumor activity against mouse L1210 cells xenografted in DBA/2J mouse assessed as mean survival period at 30 mg/kg, ip administered 3 times on day 1, 5 and 9 postimplantation. Particulars: route intraperitoneal. The format is functional. In outline:
as §1

In data set [18] the test system is L1210. As to the kind of experiment: Antitumor activity against mouse L1210 cells xenografted in DBA/2J mouse at 30 mg/kg, ip administered 3 times on day 1, 5 and 9 postimplantation relative to control. It is filed as functional. Particulars: route intraperitoneal. In a few lines:
as §2

In data set [19] the test system is L1210. Kind of data set: Antitumor activity against mouse L1210 cells xenografted in DBA/2J mouse at 200 mg/kg, ip administered 3 times on day 1, 5 and 9 postimplantation relative to control. The format is functional. Particulars: route intraperitoneal. In a few lines:
as §1

Data set [20] concerns L1210. Kind of data set: Antitumor activity against mouse L1210 cells xenografted in DBA/2J mouse assessed as mean survival period at 200 mg/kg, ip administered 3 times on day 1, 5 and 9 postimplantation. It is filed as functional. The following applies: route intraperitoneal. In outline: as §1
For data set [21], the system named is L1210. Kind of data set: Antitumor activity against mouse L1210 cells xenografted in DBA/2J mouse assessed as survival at 30 mg/kg, ip administered 3 times on day 1, 5 and 9 postimplantation. The format is functional, organism-based. In outline:
as §1

The test system of data set [22] is L1210. As to the kind of experiment: Antitumor activity against mouse L1210 cells xenografted in DBA/2J mouse assessed as survival at 60 mg/kg, ip administered 3 times on day 1, 5 and 9 postimplantation. It is filed as functional, organism-based. In a few lines:
as §1

The subject of data set [23] is L1210. As to the kind of experiment: Antitumor activity against mouse L1210 cells xenografted in DBA/2J mouse assessed as survival at 10 mg/kg, ip administered 3 times on day 1, 5 and 9 postimplantation. The format is functional, organism-based. In a few lines: as §1
The test system of data set [24] is L1210. As to the kind of experiment: Antitumor activity against mouse L1210 cells xenografted in DBA/2J mouse assessed as survival at 200 mg/kg, ip administered 3 times on day 1, 5 and 9 postimplantation. It is filed as functional, organism-based. In outline: as §1

`CN(Oc1cc2c(c3ccccc13)[C@H](CCl)CN2C(=O)c1cc2cc(NC(=O)c3cc4ccccc4[nH]3)ccc2[nH]1)C(=O)OC(C)(C)C` came in with an IC50 with L1210 [1] of 0.9 nM.

On to `NC(=O)NOc1cc2c(c3ccccc13)[C@H](CCl)CN2C(=O)c1cc2cc(NC(=O)c3cc4ccccc4[nH]3)ccc2[nH]1`, for which the Time with L1210 [2] amounted to 71 days; in the data set with L1210 [4], 29 days; with L1210 [5], 39 days; in the data set on L1210 [10], 33 days. Besides, the T/C in the data set on L1210 [3] is given as 323%; in the data set with L1210 [6] it was 177%; with L1210 [7] it was 152%; with L1210 [9] it was 133%. Besides, the outcome with L1210 [8] and in the data set with L1210 [11] was inactive. This molecule also registered an IC50 with L1210 [1] of 1.1 nM.

For the molecule `CN(Oc1cc2c(c3ccccc13)[C@@H](CCl)CN2C(=O)c1cc2cc(NC(=O)c3cc4ccccc4[nH]3)ccc2[nH]1)C(=O)OC(C)(C)C`, in the data set with L1210 [1], 30 nM corresponded to half-maximal inhibition (IC50).

With `COc1c(O)c2c(c3cc(C(=O)N4CCc5c4c(O)c(OC)c4[nH]c(C(=O)N6C[C@H]7C[C@@]78C6=CC(=O)c6[nH]cc(C)c68)cc54)[nH]c13)CCN2C(N)=O` [(+)-CC-1065], the IC50 with L1210 [1] stood at 0.02 nM.

Regarding `O=C(Nc1ccc2[nH]c(C(=O)N3C[C@H](CCl)c4c3cc(O)c3ccccc43)cc2c1)c1cc2ccccc2[nH]1`, in the data set with L1210 [1], inhibition was half-maximal at 0.9 nM (IC50).

On to `CC(C)(C)C(=O)NOc1cc2c(c3ccccc13)[C@H](CCl)CN2C(=O)c1cc2cc(NC(=O)c3cc4ccccc4[nH]3)ccc2[nH]1`, for which the half-life in data set [12] is 6 h. Further, in the data set on L1210 [1], the IC50 was 0.08 nM.

With `CC(C)(C)OC(=O)NOc1cc2c(c3ccccc13)[C@H](CCl)CN2C(=O)c1cc2cc(NC(=O)c3cc4ccccc4[nH]3)ccc2[nH]1`, the T/C with L1210 [13] was 225%; in the data set on L1210 [14], 315%; with L1210 [18], 265%; with L1210 [7], 389%. The Time with L1210 [15] was determined as 69 days; in the data set on L1210 [16], 50 days; in the data set with L1210 [17], 58 days; in the data set on L1210 [10] it was 86 days. The molecule further yielded an IC50 with L1210 [1] of 0.1 nM.

`NC(=O)NOc1cc2c(c3ccccc13)[C@@H](CCl)CN2C(=O)c1cc2cc(NC(=O)c3cc4ccccc4[nH]3)ccc2[nH]1`: inhibition with L1210 [1] was half-maximal at 30 nM (IC50).

In turn, `CC(C)(C)C(=O)NOc1cc2c(c3ccccc13)[C@@H](CCl)CN2C(=O)c1cc2cc(NC(=O)c3cc4ccccc4[nH]3)ccc2[nH]1` displayed an IC50 in the data set on L1210 [1] of 3.5 nM.

For the molecule `CC(C)(C)OC(=O)NOc1cc2c(c3ccccc13)[C@@H](CCl)CN2C(=O)c1cc2cc(NC(=O)c3cc4ccccc4[nH]3)ccc2[nH]1`, the midpoint of inhibition in the data set with L1210 [1], the IC50, lay at 4 nM.

`COC(=O)NOc1cc2c(c3ccccc13)[C@H](CCl)CN2C(=O)c1cc2cc(NC(=O)c3cc4ccccc4[nH]3)ccc2[nH]1`: the T/C in the data set on L1210 [13] is 110%; in the data set with L1210 [19] it was 145%; in the data set with L1210 [14] it was 126%; in the data set on L1210 [18] it was 133%; in the data set with L1210 [7], 122%. Moreover, the Time with L1210 [15] amounted to 28 days; with L1210 [16], 24 days; in the data set on L1210 [20] it was 32 days; in the data set with L1210 [17], 29 days; in the data set on L1210 [10], 27 days. Also, the outcome in the data set with L1210 [21], with L1210 [22], with L1210 [23], in the data set with L1210 [24] and in the data set on L1210 [11] was inactive. Further, in the data set with L1210 [1], the IC50 was 0.5 nM.

Consider `O=C(Nc1ccc2[nH]c(C(=O)N3C[C@@H](CCl)c4c3cc(O)c3ccccc43)cc2c1)c1cc2ccccc2[nH]1` [SECO-CBI-INDOLE], for which the T/C with L1210 [13] is listed as 192%; in the data set on L1210 [14] it was 352%; with L1210 [18], 230%; in the data set with L1210 [7] it was 333%. Also, the Time with L1210 [15] was 78 days; with L1210 [16], 42 days; in the data set on L1210 [17] it was 51 days; with L1210 [10], 73 days. Also, it took 0.03 nM to reach half-maximal inhibition in the data set on L1210 [1] (IC50).

As to `COC(=O)NOc1cc2c(c3ccccc13)[C@@H](CCl)CN2C(=O)c1cc2cc(NC(=O)c3cc4ccccc4[nH]3)ccc2[nH]1`, inhibition in the data set with L1210 [1] was half-maximal at 9 nM (IC50).
